Laboratory results published in the EternaBench riboswitch data.

System: MS2 coat protein
Experiment: apparent Kd, MS2 coat protein; higher = weaker binding; RNA-MaP array; FMN 200 µM where present
Procedure, shortened: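 Green signal was scaled to red-channel RNA signal and control-cluster median Fmax, and the apparent Kd was taken as the median of filtered per-cluster binding-curve fits. The binding series used SNAP-549-labelled MS2 coat protein from 0.7 or 1.5 nM, doubling to 3 µM, on designs transcribed by stalled E. coli RNA polymerase on Illumina sequencing-chip clusters. Each series ran without and then with constant ligand in 100 mM Tris-HCl pH 7.5, 80 mM KCl, 4 mM MgCl2, BSA, DTT, yeast tRNA and Tween-20.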

[1] = designed as: ON switch for flavin mononucleotide, no ligand
[2] = ligand present: flavin mononucleotide, designed as: ON switch for flavin mononucleotide
[3] = designed as: OFF switch for flavin mononucleotide, no ligand
[4] = ligand present: flavin mononucleotide, designed as: OFF switch for flavin mononucleotide

Row | Sequence | apparent Kd [1] | apparent Kd [2] | apparent Kd [3] | apparent Kd [4]
1 | UUUGAAUUGCAAGGAUAUCUUAUUUAGAUUUUAAGAGAAGGUGCUUUACAGUUACAUGAGGAUCACCCAUGUCUUUCUUUUUAU | 24.8 nM | 20 nM | – | –
2 | CACAAGAAAGUCGAACUAUGUAGGAGAAGGAGUAUAACAUGACAUGAGGAUCACCCAUGUGCCAAUUAGGAUAUUUUAUAUGGG | – | – | 184 nM | 97.7 nM
3 | AACCUAUUACAGAAGGCCAGCUACAUGAGGAUCACCCAUGUCGAGUCAUGGAGGAUAUGUAGUAAUUUACUCACAGAUGAGUGA | 22.9 nM | 5.07 nM | – | –
4 | CGGUGACGUGUAGGAUAUGGAGGUGGGUUUUGGCCAGAAGGACAUGAGGAUCACCCAUGUGGUAGAGGGUUGGCGGCUGCCCGU | – | – | 19.7 nM | 18.9 nM
5 | AGUAGACAAGGAUAUACAUGAGGAUCACCCAUGUGUGAAGGCCAGGAGGCUCCUCCCUGUAGAAGGUGUCGAGU | – | – | 104 nM | 293 nM
6 | CGGCCGCUACGCCGGCUCGACGCACAGGAUAUGCUGUUACAUGAGGAUCACCCAUGUGGCCAUGAGCAGAAGGGUGAUUCGCGA | 48.9 nM | 30.9 nM | – | –
7 | UCCUGAUUGAGAGGUAGGAGUGGUAGAAGGCGACCGGUGCCAGAUGACAUGAGGAUCACCCAUGUCGAGGAUAUACCACAGAAU | – | – | 6.96 nM | 13.1 nM
8 | AAUACAUGAGGAUCACCCAUGUUAUGAUCAAACAAUAUGAGUGAGGAUAUACUGAGUUAGUUAUGGUAGAAGGCACUGGGUUCA | 79.9 nM | 45.3 nM | – | –
9 | CAAUAUAGCACAGGAUAUGUCUCGUUUACAUGAGGAUCACCCAUGUCCGAAACAGAAGGGUGACCCGAUAUAGGACGUUGGGUG | 121 nM | 28.9 nM | – | –
10 | UAAUGAUAAGCAGGAUAUACUACACAUGAGGAUCACCCAUGUGUGUGAUCCACUCUCGUAUGGUAGUAGAAGGGCUCAGAGUAC | – | – | 153 nM | 80.6 nM
11 | GCACUUACGUUAGGAUAUGUAUCGGAAAACGAUACAGAAGGAAUAUGGGAACAUGAGGAUCACCCAUGUUCCUGAGACAAGUGC | 46.5 nM | 26.4 nM | – | –
12 | GCCUCAUAGUAGAAGGGACUUAGACAGUAAAGUUUAUAGAGGAAAUAACAUGAGGAUCACCCAUGUCAGGAUAUACUAAGAGGC | – | – | 7.42 nM | 9.47 nM
13 | UAUGGUAAAGUCAGGAUAUACGUACAUCGUUCUAGGUAGAAGGGACAUGAGGAUCACCCAUGUAUGGUAGUGUU | – | – | 106 nM | 107 nM
14 | GUGAACCGUAGGUCGUUGGCUGCACAGGAUAUGAAGGCGUACAUGAGGAUCACCCAUGUUCCCUAUCAGAAGGGUGACAGGAAA | 6.81 nM | 5.41 nM | – | –
15 | GAGCUAUGAGGAUAUGCAUAUAUACGGAUUCGUGUGGUACUACAUGAGGAUCACCCAUGUAGAAGGCGUGGCUG | – | – | 19 nM | 20.8 nM
16 | GGUUGGCGAGGAUAUACAUGAGGAUCACCCAUGUGGUCCUGUGGCUGGUCUUGACUUUGUAGAAGGCGCGGGUC | – | – | 49.7 nM | 55.3 nM
17 | UGUCCAUAGCAGAAGGACAUGAGGAUCACCCAUGUAAUCAUACAAAUAAAUGUAGGAUAUGCUAUGGACUAAGAGCGAAAGCUC | – | – | 6.24 nM | 7.26 nM
18 | UCCUACAUGGGAGGAUAUCCUCAAGAGACAUGAGGAUCACCCAUGUAUUAUAUGCCUCAUGGCAUGGAGAAGGCCCAUGUAGGU | 205 nM | 157 nM | – | –
19 | UGGAUCAUGGGAGGAUAUCCUCAAGAGACAUGAGGAUCACCCAUGUAUUAUAAGCCUAAUGGCAUGGAGAAGGCCCAUGAUCCU | 377 nM | 54 nM | – | –
20 | GGAUAGGACAGAGGAUAUACGUGCUAGAGAUAAUAGCAAAAUUUCCUCACAUGAGGAUCACCCAUGUAGAAGGCUGUCCUAUCG | – | – | 19.5 nM | 250 nM
21 | GAUCAACAUGAGGAUCACCCAUGUGAGGAUAUGAUACUAUGUACUUCGGUACAUAGUAUCAGAAGGCAUAUUGA | – | – | 54.8 nM | 41.9 nM

Row | Sequence | apparent Kd [1] | apparent Kd [2] | apparent Kd [3] | apparent Kd [4]
22 | AAAGGGAUUACGGAGGAUAUGGAAAAAAAAACAUGAGGAUCACCCAUGUCAAAAAAAAAAAAGGACCAGAAGGCCGUAAUCUCAAA | 27.3 nM | 18.9 nM | – | –
23 | GAGUGGAGGUAAGGAUAUAUAAUGAUAAUCACAGUAGAAGGUACUAACAUGAGGAUCACCCAUGUAGGACUAUACCAGAGAGGG | 16.9 nM | 15.3 nM | – | –
24 | CUUUCGUGAGGAUAUGUGGCUUCGAUCGUGAAAACGAGGCUACAGAAGGCACAUGAGGAUCACCCAUGUUCCUC | – | – | 34.4 nM | 454 nM
25 | AGUGUCAUCGAGAAGGCCUCAUGAACAUGAGGAUCACCCAUGUAAAAUGGGAGGAUAUCGAUGAUACAGCUACGUUUCGUAGCA | 74.4 nM | 28.5 nM | – | –
26 | AAGUGCUAAGGAUAUAUAUGGAUAUACAUUUAUGUAGAACUACAUGAGGAUCACCCAUGUAGAAGGUAGCAAUA | – | – | 25.3 nM | 42.3 nM
27 | AAGAAGCUCACAGGAUAUCAGUAUAUGCGAUCACACGUAUUAAUGAACUGCUGAGAAGGGUGAGACAUGAGGAUCACCCAUGUA | 446 nM | 238 nM | – | –
28 | CGUAGGAUGCAGAAGGCAUGAACAUGAGGAUCACCCAUGUCAAAAUACAUGAGGAUAUGCAUCCUACGAAAAGUGCGAAAGCAC | 4.62 nM | 4.3 nM | – | –
29 | GCUCUGUUAGGAUAUUUCGGCAUAGGUAUAACUUAAGCGUGAGAGAAGGAACAUGAGGAUCACCCAUGUUAAUC | – | – | 19.9 nM | 77.5 nM
30 | AUUCUUGGGCAAGGAUAUCCUGUGCGGUUCCGGCUCGUGUCUGUCACAUGAGGAUCACCCAUGUGGGAGAAGGUGCCUGCGGUC | – | – | 6.86 nM | 7.2 nM
31 | UUGUUCUGAGGAUAUACAUGAGGAUCACCCAUGUGUUUCUGCUUGGUGACUAGCGAAUGUAGAAGGCUGUUCUC | – | – | 33.6 nM | 35.6 nM
32 | UCCAUCCCUGUGAGGAUAUCGUCCGUUUUUUGUUCCGAGAAGGCACAUGAGGAUCACCCAUGUUUUUUGUUUUU | – | – | 29.4 nM | 58.8 nM
33 | UUUGUUUUGCAAGGAUAUGUUUAAUUUUAUUUUCCUUACACAUGAGGAUCACCCAUGUUAUUCUUACAGAAGGUGCGUAAUUUG | – | – | 165 nM | 166 nM
34 | GUAGCAUAAUUAGGAUAUUCAGCGAAUAGAUUGACAUGAGGAUCACCCAUGUGGCGAAAGCCUAGGGAGAAGGGAUAAUGCUAC | 254 nM | 120 nM | – | –
35 | AAAAUGUGAGGAUAUCAGGUGUGCUAGCGUACUGGUACAUCUGAGAAGGCACAUGAGGAUCACCCAUGUUUCUU | – | – | 21.5 nM | 79.7 nM
36 | ACAUGGAAUACAGGAUAUGUUAGUUUACAGUAGAUUGGUUAUUACUUAACUACAGAAGGGUAAUACAUGAGGAUCACCCAUGUA | 18.4 nM | 11.8 nM | – | –
37 | CUACCUUAUGAGAAGGCGAUCAUGAAACAUGAUCGAGGAUAUCAUGUAAACAUGAGGAUCACCCAUGUAUGGGUAUUAUGGUAA | 106 nM | 24.4 nM | – | –
38 | UGGUACUAGGGAGGAUAUGGGAGGAUACAUGAGGAUCACCCAUGUUUAAGAAUGCCGAGAGGCAACUAGAAGGCCCUAGUACCU | 919 nM | 63.7 nM | – | –
39 | CUUCAGUAAGGAUAUCAGCUUAGGAGGUUGGUAAUGAGAGCUGAGAAGGUACAUGAGGAUCACCCAUGUUAGUU | – | – | 20.3 nM | 33 nM
40 | GGGUACAUCGGAGGAUAUCAUGUAAAUACAUGAGGAUCACCCAUGUCGAUGGAGACAUCGGAGAUUAAGAAGGCCGAUGUACCG | 801 nM | 842 nM | – | –
41 | CGUAACUACAUAGGAUAUUGAUACAUGAGGAUCACCCAUGUUAUAGGGAUUAGUUUAAUAUUAAGCAAGAAGGAUGAAGUUACG | 18.6 nM | 12.4 nM | – | –
